Type in all cases: functional
Test [1] can be described thus: Dose ratio in the presence / absence of N-methyl-nalorphine (11.5 mg/kg) in acetic acid (AA) writhing. The method, boiled down:
(§1)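 Male TFW Tuck mice, groups of five to six; acetic acid (0.6%) ip at 25 mL kg⁻¹; writhes counted 5 min starting 15 min post-irritant. N-methylnalorphine 11.5 mg kg⁻¹ ip 20 min before sc agonist (both 10 mL kg⁻¹). ED50 by linear regression (50% writhe reduction vs vehicle); dose ratio = shift of parallel regression lines with/without antagonist.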
(In writhing tests, fewer writhes than in controls are read as antinociception.)

A further test is filed under the species Cavia porcellus. Description: In vitro opioid activity of compound in the GPI (guinea pig ileum) by determination of inhibition of electrically induced contractions. Summed up:
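Terminal ileum segments from 300-350 g guinea pigs in 20-mL bath, 1-g tension, Krebs' bicarbonate gassed 95% O2/5% CO2. Coaxial stimulation 0.1 Hz, 0.5 ms, supramaximal voltage; isotonic recording of contractions. Dose-response curves with 15-min washout between doses; opioid nature checked by reversal with naloxone (1 μg mL⁻¹).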

The species named for test [2] is Mus musculus. In words: Effective dose was measured in hot plate test. The method, boiled down:
(§2)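 Male CFLP mice (Hacking and Churchill), groups of five to six, placed on copper plate at 55 °C; endpoint paw licking/shaking or jumping, 30-s cut-off. Drugs sc, 10 mL kg⁻¹. ED50 = dose doubling response latency vs vehicle, by parallel-line probit analysis.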
On the technique in general: Hot-plate and tail-flick tests time the reaction to a heat stimulus.

The subject of test [3] is Mus musculus. In words: In vivo inhibition of Acetic acid-induced writhing in mice (sc). The method, boiled down:
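Male TFW Tuck mice, five to six per group; acetic acid (0.6%) ip, 25 mL kg⁻¹; writhes counted for 5 min from 15 min after irritant. Compounds sc, 10 mL kg⁻¹. ED50 = dose giving 50% fewer writhes than vehicle, by linear regression.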

For test [4], the system named is Mus musculus. Description: In vivo inhibition of phenyl-1,4-benzoquinone(PBQ) -induced writhing in mice (sc). The method, boiled down: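 Female CD1 Charles River mice, groups of five to six; PBQ 2.5 mg kg⁻¹ ip (10 mL kg⁻¹). Drug or vehicle sc 30 min before PBQ; writhes (abdominal contractions/hind-limb extensions) counted 2.5 min starting 10 min post-PBQ. ED50 = dose halving writhes vs vehicle, from linear regression.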

Test [5] in a line: Dose ratio in the presence/absence of N-methyl-nalorphine (11.5 mg/kg) in acetic acid (AA) writhing. The method, boiled down:
as §1

Test [6] has as its system Mus musculus. Description: Effective dose was measured in hot plate test; no effect 25 mg/kg. Summed up: as §2

Structures are written as SMILES. Numbered stars: 1 amine (or outer) side, 2 acyl side, 3 side chain; on linkers, the order of the positions; unused ones are H or OH. Square brackets hold non-standard residues; d marks the D form. Peptide text beside a SMILES is read from it. * marks the point of attachment. Phe(4-NO2) = N[C@@H](Cc1ccc([N+](=O)[O-])cc1)C(=O)O; Tyr(Nα-amidino) = N=C(N)N[C@@H](Cc1ccc(O)cc1)C(=O)*; X1 = O=C([C@@H](CSS(=O)(=O)O)N[*:1])[*:2]; X3 = O=C([C@@H](CCS(=O)(=O)O)N[*:1])[*:2]; X2 = C[S+](C)CC[C@@H](N[*:1])C(=O)[*:2]

One may read the ED50 as the dose at which the effect has come halfway, by size or by number of responders. A higher ED50 goes with a need for a large dose. In the case of `NC(=O)[C@@H]1CCCN1C(=O)[C@H](Cc1ccc([N+](=O)[O-])cc1)NC(=O)CNC(=O)[C@@H](CCC(=O)O)NC(=O)[C@@H](N)Cc1ccc(O)cc1`, the Ratio in test [1] is recorded as 5.5. For the same compound, the “IC50 for inhibition of electrically induced contractions” value (“IC50 for inhibition” for short) in the test filed under Cavia porcellus turned out to be 9 nM. The ED50 turned out to be 7.6 mg/kg in the test listed under Mus musculus [2], 1.4 mg/kg in the test on Mus musculus [3] and 3 mg/kg with Mus musculus [4].

As for `NC(=O)[C@@H]1CCCN1C(=O)[C@H](Cc1ccc([N+](=O)[O-])cc1)NC(=O)CNC(=O)[C@@H](CCCN=C(N)N)NC(=O)[C@@H](N)Cc1ccc(O)cc1`, in test [1], the Ratio was 5.5. In the test filed under Cavia porcellus, the “IC50 for inhibition” value is recorded as 132 nM. Moreover, the ED50 in the test listed under Mus musculus [2] was 35 mg/kg; in the test on Mus musculus [3], 5.7 mg/kg; in the test with Mus musculus [4], 4.9 mg/kg.

As to `NC(=O)[C@@H]1CCCN1C(=O)[C@H](Cc1ccc([N+](=O)[O-])cc1)NC(=O)CNC(=O)[C@@H](CSCCS(=O)(=O)[O-])NC(=O)[C@@H](N)Cc1ccc(O)cc1.[Na+]`, in test [1], the Ratio worked out at 4. Further, the “IC50 for inhibition” value in the test filed under Cavia porcellus is 3.6 nM. The 50% effect level with Mus musculus [3] (ED50) was put at a dose of 0.1 mg/kg.

As for `N=C(N)N[C@@H](Cc1ccc(O)cc1)C(=O)N[C@H](CCC(=O)O)C(=O)NCC(=O)N[C@@H](Cc1ccc([N+](=O)[O-])cc1)C(=O)N1CCC[C@H]1C(N)=O`, the Ratio in test [1] came to 1.2. Besides, the “IC50 for inhibition” value in the test listed under Cavia porcellus is on record as 414 nM. For the same compound, the ED50 in the test filed under Mus musculus [2] amounted to 5.3 mg/kg; in the test on Mus musculus [3], 0.5 mg/kg; in the test with Mus musculus [4], 0.3 mg/kg.

Turning to `Cl.NC(=O)[C@@H]1CCCN1C(=O)[C@H](Cc1ccc([N+](=O)[O-])cc1)NC(=O)CNC(=O)[C@@H](CS(=O)(=O)O)NC(=O)[C@@H](N)Cc1ccc(O)cc1`, the “IC50 for inhibition” value in the test listed under Cavia porcellus is recorded as 89.4 nM. Moreover, the ED50 in the test listed under Mus musculus [2] is 19 mg/kg; in the test on Mus musculus [3] it was 5.9 mg/kg.

Regarding `C[S+](C)CC[C@@H](NC(=O)[C@H](Cc1ccc(O)cc1)N=C(N)N)C(=O)NCC(=O)N[C@@H](Cc1ccc([N+](=O)[O-])cc1)C(=O)N1CCC[C@H]1C(N)=O.Cl.Cl`, the Ratio in test [1] is on record as 4.2. The “IC50 for inhibition” value in the test listed under Cavia porcellus came out at 525 nM. Moreover, the ED50 in the test filed under Mus musculus [2] was 10.9 mg/kg; in the test with Mus musculus [3], 0.5 mg/kg; with Mus musculus [4], 1.1 mg/kg.

With `CSCC[C@H](NC(=O)[C@@H](N)Cc1ccc(O)cc1)C(=O)NCC(=O)N[C@@H](Cc1ccc([N+](=O)[O-])cc1)C(=O)N1CCC[C@H]1C(N)=O` (H-YMG[Phe(4-NO2)]P-NH2), the Ratio in test [1] is reported as 1.2. Also, the “IC50 for inhibition” value in the test filed under Cavia porcellus came to 1.8 nM. Further, the median effective dose (ED50) in the test filed under Mus musculus [2] was determined as 1.6 mg/kg; in the test with Mus musculus [3], 0.1 mg/kg; in the test on Mus musculus [4], 0.4 mg/kg.

For the compound `NC(=O)[C@@H]1CCCN1C(=O)[C@H](Cc1ccc([N+](=O)[O-])cc1)NC(=O)CNC(=O)[C@@H](CSS(=O)(=O)O)NC(=O)[C@@H](N)Cc1ccc(O)cc1` (H-Y[X1]G[Phe(4-NO2)]P-NH2), in test [1], the Ratio stood at 3.9. Further, the “IC50 for inhibition” value in the test filed under Cavia porcellus stood at 7.5 nM. The ED50 in the test listed under Mus musculus [2] is 9.7 mg/kg; in the test on Mus musculus [3], 0.5 mg/kg; with Mus musculus [4], 0.4 mg/kg.

On to `C[S+](C)CC[C@@H](NC(=O)[C@@H](N)Cc1ccc(O)cc1)C(=O)NCC(=O)N[C@@H](Cc1ccc([N+](=O)[O-])cc1)C(=O)N1CCC[C@H]1C(N)=O.Cl.Cl` (H-Y[X2]G[Phe(4-NO2)]P-NH2), for which the “IC50 for inhibition” value in the test listed under Cavia porcellus came out at 61.2 nM. In addition, the ED50 was found to be 8.1 mg/kg in the test on Mus musculus [3] and 3.1 mg/kg in the test on Mus musculus [4]. The Ratio in test [5] is 3.3.

Turning to `Cl.NC(=O)[C@@H]1CCCN1C(=O)[C@H](Cc1ccc([N+](=O)[O-])cc1)NC(=O)CNC(=O)[C@@H](CCS(=O)(=O)O)NC(=O)[C@@H](N)Cc1ccc(O)cc1` (H-Y[X3]G[Phe(4-NO2)]P-NH2), the Ratio in test [1] worked out at 4.2. In addition, in the test filed under Cavia porcellus, the “IC50 for inhibition” value came to 807 nM. The ED50 in the test listed under Mus musculus [2] was found to be 18.6 mg/kg; in the test on Mus musculus [3], 3.5 mg/kg; with Mus musculus [4] it was 3.1 mg/kg.

`N=C(N)NCCC[C@@H](NC(=O)[C@H](Cc1ccc(O)cc1)NC(=N)N)C(=O)NCC(=O)N[C@@H](Cc1ccc([N+](=O)[O-])cc1)C(=O)N1CCC[C@H]1C(N)=O` ({Tyr(Nα-amidino)}-[dR]G[Phe(4-NO2)]P-NH2) gave an ED50 at 25 mg/kg in the test with Mus musculus [6] of 25 mg/kg. Moreover, in test [1], the Ratio is recorded as 4.6. For the same compound, in the test listed under Cavia porcellus, the “IC50 for inhibition” value came out at 420 nM. Moreover, the ED50 with Mus musculus [3] worked out at 0.8 mg/kg; with Mus musculus [4], 1.3 mg/kg.

In the test with Mus musculus [3], `CN1CC[C@]23c4c5ccc(O)c4O[C@H]2[C@@H](O)C=C[C@H]3[C@H]1C5` [MORPHINE] came in with an ED50 of 0.5 mg/kg.
